Reference: article PMC4973392 (Angewandte Chemie (International ed. in English), 2016)

Columns and labels:
[1] = tested on: IκBα sumoylation; assay: conjugation of SUMO to full-length recombinant IκBα; format: biochemical
[2] = target: Ubc9-K59A mutant (Homo sapiens, UniProt P63279, K59A); assay: sumoylation of fluorescent substrate peptide with Ubc9-K59A mutant; format: biochemical; details: at any concentration
[3] = target: T1, Ubc9 (Homo sapiens, UniProt P63279); format: biochemical; details: SUMO-1 conjugation to peptide substrate
T1 sequence (P63279 whole entry): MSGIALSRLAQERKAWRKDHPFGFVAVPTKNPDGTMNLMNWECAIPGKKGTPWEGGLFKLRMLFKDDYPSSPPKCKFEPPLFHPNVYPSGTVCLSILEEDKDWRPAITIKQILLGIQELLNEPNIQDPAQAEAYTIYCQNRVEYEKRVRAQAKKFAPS

[4] = target: T2, E1-SUMO thioester (Homo sapiens, UniProt Q9UBE0+Q9UBT2); assay: E1-SUMO thioester formation with fluorescently labeled SUMO-1; format: biochemical; details: at relevant concentrations
T2 sequence (Q9UBE0 1-346): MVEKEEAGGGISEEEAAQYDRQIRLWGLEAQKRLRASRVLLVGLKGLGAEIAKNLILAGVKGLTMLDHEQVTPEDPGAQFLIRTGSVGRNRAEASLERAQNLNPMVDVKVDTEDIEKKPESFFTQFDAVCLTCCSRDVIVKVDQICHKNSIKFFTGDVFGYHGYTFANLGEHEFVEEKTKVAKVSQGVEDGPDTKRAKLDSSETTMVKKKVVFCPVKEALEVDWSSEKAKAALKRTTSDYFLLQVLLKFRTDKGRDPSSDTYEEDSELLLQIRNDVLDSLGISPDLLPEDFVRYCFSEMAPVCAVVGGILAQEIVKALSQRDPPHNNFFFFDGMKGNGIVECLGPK
T2 sequence (Q9UBT2 1-640): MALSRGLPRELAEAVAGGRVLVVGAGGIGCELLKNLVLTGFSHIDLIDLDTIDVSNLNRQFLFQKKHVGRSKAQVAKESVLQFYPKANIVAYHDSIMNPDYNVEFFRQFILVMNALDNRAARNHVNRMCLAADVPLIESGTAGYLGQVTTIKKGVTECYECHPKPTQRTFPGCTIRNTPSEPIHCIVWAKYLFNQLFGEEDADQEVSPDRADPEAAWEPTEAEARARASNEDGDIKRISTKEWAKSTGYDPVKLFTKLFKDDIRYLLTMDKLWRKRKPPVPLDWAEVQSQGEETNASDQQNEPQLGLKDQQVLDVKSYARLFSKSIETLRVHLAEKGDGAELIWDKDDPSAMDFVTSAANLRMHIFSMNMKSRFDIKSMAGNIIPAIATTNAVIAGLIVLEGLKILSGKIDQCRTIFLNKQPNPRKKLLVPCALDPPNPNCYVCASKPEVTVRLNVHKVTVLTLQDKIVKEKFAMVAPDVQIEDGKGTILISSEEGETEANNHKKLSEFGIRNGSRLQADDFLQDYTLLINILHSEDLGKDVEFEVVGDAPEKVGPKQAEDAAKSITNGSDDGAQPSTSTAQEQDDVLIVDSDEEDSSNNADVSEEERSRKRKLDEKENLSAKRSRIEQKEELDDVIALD
In short: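 E1–SUMO thioester formation was followed using fluorescently labeled SUMO-1 in the presence of the test compound. The negative-control lane omitted E1.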

[5] = target: Ubc9-E42A mutant (Homo sapiens, UniProt P63279, E42A); assay: sumoylation of fluorescent substrate peptide with Ubc9-E42A mutant; format: biochemical; details: at any concentration
Sequence of Ubc9-E42A mutant (P63279 whole entry E42A): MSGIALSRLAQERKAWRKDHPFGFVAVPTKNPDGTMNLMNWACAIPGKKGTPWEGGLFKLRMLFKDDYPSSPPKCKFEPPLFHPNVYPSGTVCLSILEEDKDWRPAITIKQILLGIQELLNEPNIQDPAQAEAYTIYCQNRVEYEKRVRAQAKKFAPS

[6] = target: T1, Ubc9; assay: 1H-15N HSQC NMR chemical shift perturbation; format: binding
In short: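 1H-15N HSQC spectra recorded with 200 μM Ubc9 in a solution saturated with the test compound. Chemical shifts of selected residues were compared between apo and compound-bound protein.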

[7] = tested on: RanGAP1 sumoylation; assay: conjugation of SUMO to recombinant protein fragment of RanGAP1; format: biochemical
[8] = target: E2-SUMO thioester (Homo sapiens, UniProt P63279); assay: E2-SUMO thioester formation with fluorescently labeled SUMO-1; format: biochemical; details: at concentrations that correlated well with the IC50
Sequence of E2-SUMO thioester (P63279 whole entry): as the sequence (P63279 whole entry) above

Sequence of Ubc9-K59A mutant (P63279 whole entry K59A): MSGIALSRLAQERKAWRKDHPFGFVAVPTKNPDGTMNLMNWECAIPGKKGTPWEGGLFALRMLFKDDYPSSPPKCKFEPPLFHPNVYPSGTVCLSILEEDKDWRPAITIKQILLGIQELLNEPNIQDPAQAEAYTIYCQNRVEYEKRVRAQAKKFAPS

Oc1ccccc1-c1ccccc1O [compound 1, 2,2′-bisphenol]
effect on conjugation of SUMO to IκBα [1]: inhibited | inhibition of Ubc9 K59A mutant [2]: neither mutant was inhibited | IC50 [3]: 5.8 ± 0.1 mM | effect on formation of the E1-SUMO thioester [4]: no effect | inhibition of Ubc9 E42A mutant [5]: neither mutant was inhibited | binding to Ubc9 in solution (chemical shift perturbations) [6]: specific binding | effect on conjugation of SUMO to RanGAP1 fragment [7]: inhibited | effect on formation of the E2-SUMO thioester [8]: inhibited
